This is a sample that favours compounds with a hit; in the whole collection about 3.8% have one here.
KCNK3 inh = human KCNK3 channel inhibition, primary screen. O14649. CHO-KCNK3 thallium flux, FluxOR fluorescence; active compounds read low. B-score at 10 µM. actives 0.84% (n = 340,000);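 active means B-score under library mean minus 4 SD, starting fluorescence ratio at most library mean plus 5 SD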;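 further: more negative B-score means stronger inhibition of thallium flux through KCNK3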
Target sequence (O14649 whole entry, looked up): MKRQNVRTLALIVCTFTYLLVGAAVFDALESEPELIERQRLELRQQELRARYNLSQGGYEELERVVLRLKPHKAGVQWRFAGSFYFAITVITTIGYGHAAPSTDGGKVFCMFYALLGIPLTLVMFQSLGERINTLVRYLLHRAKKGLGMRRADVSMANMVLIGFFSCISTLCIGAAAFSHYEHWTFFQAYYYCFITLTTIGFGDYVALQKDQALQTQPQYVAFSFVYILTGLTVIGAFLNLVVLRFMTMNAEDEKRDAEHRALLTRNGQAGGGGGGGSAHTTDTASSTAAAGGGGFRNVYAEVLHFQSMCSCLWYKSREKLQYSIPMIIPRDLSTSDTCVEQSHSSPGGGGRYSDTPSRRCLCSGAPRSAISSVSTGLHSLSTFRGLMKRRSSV
Kir21 inh = inhibitors of mouse Kir2.1 inward-rectifier potassium channel | HEK293-Kir2.1, FluxOR thallium flux fluorescence; active compounds read low | P35561 | B-score at 10 µM | AID 1672 | actives 0.85% (n = 310,000);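 active means fluorescence ratio B-score at or below minus 3 SD of library scores, with starting-brightness B-score within 2 SD, cut at about -4.2 in these data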;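 further: channel flux triggered by added potassium and thallium sulfate stimulus; B-score of peak minus minimum fluorescence over baseline after thallium stimulus; more negative B-score means stronger Kir2.1 block with less thallium influx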
KCNQ1 block = human KCNQ1 channel inhibition; CHO-K1 KCNQ1, FluxOR thallium flux fluorescence; active compounds read high; P51787; actives 1.3% (n = 310,000); AID 2642; B-score at 10 µM;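 active means compounds whose thallium flux B-score, printed positive for inhibition, exceeds three library SD while starting fluorescence stays within three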;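 further: channel opened by potassium depolarization with thallium stimulus after 20 min compound exposure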
KCNK9 block = inhibitors of human KCNK9 two-pore domain potassium channel; HEK293 KCNK9, FluxOR thallium flux fluorescence; active compounds read low; Q9NPC2; AID 488922; actives 1.2% (n = 310,000); B-score at 10 µM;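 active means ratio B-score over 3 SD below the library mean, with starting fluorescence within 5 SD of its mean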;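 further: negative B-score means less thallium flux so channel inhibition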
hERG protect = compounds protecting human hERG from proarrhythmic drug block | activation (rescue from dofetilide block), less the hit threshold, % at 10 µM | Q12809 | CHO-hERG, FluxOR thallium flux, dofetilide IC70 present | actives 0.51% (n = 310,000);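 active means activation above the mean of controls blocked by dofetilide plus 5 SD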;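 further: thallium influx through hERG after potassium depolarization seen as dye fluorescence rise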
KCNQ1 act = potentiates or activates the human KCNQ1 potassium channel. P51787. CHO-K1 KCNQ1, thallium flux FluxOR fluorescence; active compounds read high. B-score at 10 µM. actives 0.35% (n = 310,000);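 active means fluorescence ratio B-score, a plate-corrected score, at least three library SD, with initial intensity B-score within 5 SD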
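Doses: Single concentration per compound, DMSO matched to controls | Test system: KCNQ1-transfected CHO-K1 cells | Timing: 90 min dye loading and 20 min compound exposure, both at room temperature | Measured by: Kinetic FluxOR thallium fluorescence, 10-s 1-Hz baseline, 110-s post-stimulus read | Medium: Assay buffer with matched DMSO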
KCNK9 block conf = confirmation of human KCNK9 potassium channel inhibitors; shares compounds with KCNK9 block; HEK293 KCNK9 cells, FluxOR thallium flux fluorescence; inhibition, % at 10 µM; actives 43% (n = 4,900); AID 492992;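 active means thallium signal inhibited by more than 5 SD of the compound-free buffer control wells, on both duplicate plates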
Kir21 sel = mouse Kir2.1 off-target activity of KCNK9 modulators | actives 4% (n = 4,900) | Kir2.1 cells, FluxOR thallium flux fluorescence | AID 492993 | shares compounds with KCNK9 block | inhibition, % at 10 µM;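 active means thallium signal drop more than 5 SD beyond the mean of the no-compound control wells, seen in both duplicate plates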;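 further: signal is fluorescence rise after thallium addition divided by baseline fluorescence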
HEK293 Tl ctr = second check of KCNK9 modulator effects in non-induced HEK293 cells; shares compounds with KCNK9 block; FluxOR thallium flux; inhibition, % at 10 µM; actives 40% (n = 4,900); AID 492997;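 active means thallium signal drop beyond 5 SD of the untreated control mean, on both duplicate plates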
Of the large screens only hits and unclear results are named; the others gave an inactive call (follow-up assays come after a bar, where shown).

COc1ccc(OC)c(C(C[N+](=O)[O-])c2c(C)cc3ccccn23)c1 (centres undefined)	KCNK9 block -17.3 | KCNK9 block conf 58.0% | Kir21 sel inactive | HEK293 Tl ctr 28.5%
CCc1cccc(C)c1N(C(=O)Cn1c(COC)nc2ccccc21)C(C)COC (centres undefined)	KCNK9 block -10 | KCNK9 block conf 40% | Kir21 sel inactive | HEK293 Tl ctr 25%
O=S(=O)(NNc1ncc(C(F)(F)F)cc1Cl)c1ccccc1	none (no result: Kir21 inh, KCNQ1 block, KCNK9 block, hERG protect, KCNQ1 act)
COc1ccc(N2Cc3cccc(C(=O)NC(C)CCc4ccco4)c3C2=O)cc1 (centres undefined)	KCNK3 inh -9.9, KCNK9 block -16 | KCNK9 block conf 57% | Kir21 sel inactive | HEK293 Tl ctr 34%
CCn1c2c(c3cc(OCC(C)C)ccc31)CCCC2=O	none | KCNK9 block conf inactive | Kir21 sel inactive | HEK293 Tl ctr inactive
C=CCN1CCc2nc(N)sc2CC1	none (no result: Kir21 inh, KCNQ1 block, KCNK9 block, hERG protect, KCNQ1 act)
O=C(NN=Cc1c(O)ccc2ccccc12)c1ccc2c(c1)OCO2	none (no result: Kir21 inh, KCNQ1 block, KCNK9 block, hERG protect, KCNQ1 act)
N#Cc1c(Sc2ncc(C(F)(F)F)cc2Cl)nsc1C/C=N\OCc1ccccc1Br	none | KCNK9 block conf inactive | Kir21 sel inactive | HEK293 Tl ctr inactive
Brc1ccc(N/N=C(/N=Nc2nn[nH]n2)c2ccccc2)cc1	KCNQ1 block 12 | KCNK9 block conf inactive | Kir21 sel inactive | HEK293 Tl ctr inactive
N=c1n(CCO)c2ccccc2n1Cc1ccc(Cl)cc1	none
COC(=O)C1=C(C)NC(C)=C(C(=O)OC)C1c1ccc(OC(=O)c2oc3ccccc3c2C)c(OC)c1	KCNK9 block -9.6 | KCNK9 block conf 62% | Kir21 sel inactive | HEK293 Tl ctr 34%
CC(C)CN1C(=S)SC(C)(C)C1n1oc(=O)n(-c2ccccc2)c1=O (centres undefined)	none | KCNK9 block conf inactive | Kir21 sel inactive | HEK293 Tl ctr inactive
O=C(OCC(=O)N1CCCC1=O)c1nc(Cl)c(Cl)c(Cl)c1Cl	none
Cc1cc(NC(=O)c2cccnc2)ccc1NC(=O)c1cc2ccccc2o1	none
CCOC(=O)c1cccc(NC(=O)CSc2nnnn2C)c1	none
Cc1cccc(C(=O)Nc2ccc(C(=O)c3ccccc3)cc2)c1	KCNK9 block -15 | KCNK9 block conf 60% | Kir21 sel inactive | HEK293 Tl ctr 27%
c1ccc(OCCOc2ccccc2-c2nnco2)cc1	KCNK9 block -8.4 | KCNK9 block conf inactive | Kir21 sel inactive | HEK293 Tl ctr 28%
Cc1nc2ccccn2c1C(=O)N=Nc1c(O)[nH]c2ccccc12	none
CCc1nn(CC(=O)NCCCN(C)Cc2ccccc2)c(=O)c2cc3sc(C)cc3n12	none
CCOc1ccc(S(=O)(=O)N2CCCC(C(=O)NCc3cccnc3)C2)cc1 (centres undefined)	none
c1ccc(C(c2nnnn2Cc2ccco2)N2CCN(c3nc4ccccc4s3)CC2)cc1 (centres undefined)	KCNK9 block -8.2 | KCNK9 block conf 42% | Kir21 sel inactive | HEK293 Tl ctr 28%
Cc1ccccc1OCCCC(=O)Nc1ccc(S(=O)(=O)Nc2onc(C)c2C)cc1	none
O=C(COC(=O)c1ccc(F)c(S(=O)(=O)N2CCOCC2)c1)Nc1ccc2[nH]c(=O)[nH]c2c1	none (no result: Kir21 inh, KCNQ1 block, KCNK9 block, hERG protect, KCNQ1 act)
Cc1cc(NC(=O)c2cc(-c3cccs3)nc3ccccc23)no1	KCNK9 block -9.6 | KCNK9 block conf 38% | Kir21 sel inactive | HEK293 Tl ctr inactive
CC(C)c1ccc(NC(=O)CSc2nc3ccsc3c(=O)n2CCC(=O)O)cc1	none
CC(Oc1ccc(F)cc1)C(=O)Nc1ccccc1N1CCCCC1 (centres undefined)	KCNQ1 block 6, KCNK9 block -8.5 | KCNK9 block conf 52% | Kir21 sel 46% | HEK293 Tl ctr 32%
O=C(Nc1cccnc1)c1ccc(COc2ccccc2Cl)o1	none
O=C(CNc1ccccc1)N/N=C/c1ccc2c(c1)OCCO2	none
COCCN1C(=O)Cc2c1nc(N)c1c(N)nc(N3CCN(c4ccc(F)cc4)CC3)c(C#N)c21	none
O=C(NCc1ccc(OC(F)(F)F)cc1)C12CN(Cc3ccccc3)CC1C(c1cccc([N+](=O)[O-])c1)=NO2 (centres undefined)	none
CC1CC(C)CN(S(=O)(=O)c2ccc3c(c2)CC(C)N3C(=O)C2CC2)C1 (centres undefined)	none | KCNK9 block conf inactive | Kir21 sel inactive | HEK293 Tl ctr inactive
Cc1ccc(NC(=O)NNC(=O)COc2ccc(Cl)cc2)cc1	none
COc1ccc(C(c2nnnn2Cc2ccccc2)N2CCN(c3nc4ccccc4s3)CC2)cc1OC (centres undefined)	KCNK9 block -8.7 | KCNK9 block conf inactive | Kir21 sel inactive | HEK293 Tl ctr inactive
CC(=O)OCC1CC(COC(C)=O)C(COC(C)=O)CC1COC(C)=O (centres undefined)	none (no result: Kir21 inh, KCNQ1 block, KCNK9 block, hERG protect, KCNQ1 act)
CCOC(=O)c1cc(CC)sc1NC(=O)COC	none
Cc1cc(C)c(S(=O)(=O)N2CCC(C(=O)NCc3ccc(Cl)cc3Cl)CC2)c(C)c1	none | KCNK9 block conf inactive | Kir21 sel inactive | HEK293 Tl ctr inactive
COc1ccc(C2C=C(Nc3ccccc3)C(=O)N2c2ccccc2)cc1OC (centres undefined)	KCNK9 block -11 | KCNK9 block conf 62% | Kir21 sel inactive | HEK293 Tl ctr 34%
O=C(NCC1(c2ccccc2)CCCC1)c1ccccc1	none
Cc1cccc(C(=O)NCC(=O)NNC(=O)c2ccccc2O)c1	none
CN(C)C(=O)CN1c2cccc3cccc(c23)S1(=O)=O	none
COc1ccc(S(=O)(=O)Nc2ccccc2)cc1	none
CCOc1ccc(S(=O)(=O)Nc2cccc(C(=O)N(C)Cc3cccc(OC)c3OC)c2)cc1	none
CC(=O)c1c(N2CCN(C)CC2)nc(=S)n(Cc2ccccc2)c1C	none
NC(=O)c1ccc(NC(=O)COc2cccc3ccccc23)cc1	none
O=C(O)c1cccc(NC(=O)C23CC4CC(C2)CC(n2cnc(Cl)n2)(C4)C3)c1	none
